Results taken from ChEMBL document CHEMBL4177760, “Ligand-Phospholipid Conjugation: A Versatile Strategy for Developing Long-Acting Ligands That Bind to Membrane Proteins by Restricting the Subcellular Localization of the Ligand” (J Med Chem, 2018).
Activity calls are given as the source filed them. The calls are words filed in the database; no cut-off is given here.

Tests used:
[1] = biological target: Muscarinic acetylcholine receptor; experiment: Displacement of [3H]NMS from muscarinic receptor in Sprague-Dawley rat brain homogenates after 60 mins by liquid scintillation counting method
Summary of the method: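 Competition binding against [3H]N-methyl scopolamine in rat brain homogenates carrying muscarinic receptors; read-out as log IC50; data from at least four experiments.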

[2] = biological target: T1, Muscarinic acetylcholine receptor (Rattus norvegicus) (UniProt P08482+P08483+P08485+P08911+P10980); experiment: Displacement of [3H]NMS from muscarinic receptor in Sprague-Dawley rat brain homogenates assessed as remaining protein bound radioligand levels at 300 pM to 1 uM after 60 mins by liquid scintillation counting method relative to control
Summary of the method: (§1)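 Rat brain homogenates incubated with test ligand at 25 °C. [3H]N-methyl scopolamine binding to muscarinic receptors measured before and after wash-out with ice-cold buffer and expressed as binding remaining. Based on at least four experiments.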

[3] = biological target: T1, Muscarinic acetylcholine receptor (Rattus norvegicus); experiment: Displacement of [3H]NMS from muscarinic receptor in Sprague-Dawley rat brain homogenates assessed as remaining protein bound radioligand levels at 300 pM to 1 uM preincubated for 60 mins followed by double washout treatment by liquid scintillation counting method relative to control; summary of the method: as §1
[4] = biological target: T1, Muscarinic acetylcholine receptor (Rattus norvegicus); experiment: Displacement of [3H]NMS from muscarinic receptor in Sprague-Dawley rat brain homogenates assessed as remaining protein bound radioligand levels at 300 pM to 1 uM preincubated for 60 mins followed by single washout treatment by liquid scintillation counting method relative to control; summary of the method: as §1
Rattus norvegicus [5] = experiment: In vivo displacement of [3H]NMS from muscarinic receptor in rat bladder assessed as increase in [3H]NMS Kdapp at 10 uM administered via intravesical instillation measured after 24 hrs; type: functional, organism-based
Summary of the method: (§2)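 Rats received the compound by intravesical instillation. Bladders were dissected 30 min or 24 h afterwards and [3H]N-methyl scopolamine binding to bladder muscarinic receptors was measured directly. The apparent Kd (Kdapp) of the radioligand was calculated and compared against control animals.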

Rattus norvegicus [6] = experiment: In vivo displacement of [3H]NMS from muscarinic receptor in rat bladder assessed as increase in [3H]NMS Kdapp at 10 uM administered via intravesical instillation measured after 30 mins; type: functional, organism-based; summary of the method: as §2
[7] = biological target: T2, Muscarinic acetylcholine receptor M5 (Rattus norvegicus, UniProt P08911); experiment: Displacement of [3H]NMS from muscarinic receptor M5 in Sprague-Dawley rat brain homogenates after 60 mins by liquid scintillation counting method
T2 sequence (P08911 whole entry): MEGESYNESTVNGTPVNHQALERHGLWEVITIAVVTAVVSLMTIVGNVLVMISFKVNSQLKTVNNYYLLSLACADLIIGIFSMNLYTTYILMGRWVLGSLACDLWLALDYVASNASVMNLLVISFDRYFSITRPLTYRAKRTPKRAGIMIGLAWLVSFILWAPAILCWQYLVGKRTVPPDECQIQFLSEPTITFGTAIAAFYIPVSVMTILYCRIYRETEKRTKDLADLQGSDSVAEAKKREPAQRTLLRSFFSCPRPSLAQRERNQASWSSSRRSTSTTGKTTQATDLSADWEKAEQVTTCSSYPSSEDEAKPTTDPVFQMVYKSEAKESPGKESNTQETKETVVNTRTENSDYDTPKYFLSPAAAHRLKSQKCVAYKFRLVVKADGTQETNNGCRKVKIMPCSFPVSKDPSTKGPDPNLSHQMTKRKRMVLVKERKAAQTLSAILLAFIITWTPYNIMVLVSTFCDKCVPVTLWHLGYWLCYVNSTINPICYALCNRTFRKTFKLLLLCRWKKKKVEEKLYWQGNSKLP

[8] = biological target: T3, Muscarinic acetylcholine receptor M4 (Rattus norvegicus, UniProt P08485); experiment: Displacement of [3H]NMS from muscarinic receptor M4 in Sprague-Dawley rat brain homogenates after 60 mins by liquid scintillation counting method
T3 sequence (P08485 whole entry): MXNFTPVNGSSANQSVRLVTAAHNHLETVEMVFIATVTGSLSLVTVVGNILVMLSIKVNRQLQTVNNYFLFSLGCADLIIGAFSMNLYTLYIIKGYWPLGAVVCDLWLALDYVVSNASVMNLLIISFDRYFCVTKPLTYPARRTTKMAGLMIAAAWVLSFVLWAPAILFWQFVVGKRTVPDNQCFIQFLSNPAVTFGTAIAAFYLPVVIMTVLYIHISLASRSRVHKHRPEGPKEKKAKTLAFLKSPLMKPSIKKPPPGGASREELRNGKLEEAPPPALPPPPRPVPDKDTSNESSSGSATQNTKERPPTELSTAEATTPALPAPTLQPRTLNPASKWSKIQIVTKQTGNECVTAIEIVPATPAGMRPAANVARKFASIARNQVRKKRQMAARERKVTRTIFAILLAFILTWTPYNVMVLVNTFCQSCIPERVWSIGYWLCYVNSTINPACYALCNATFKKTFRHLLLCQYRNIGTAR

[9] = biological target: T4, Muscarinic acetylcholine receptor M1 (Rattus norvegicus, UniProt P08482); experiment: Displacement of [3H]NMS from muscarinic receptor M1 in Sprague-Dawley rat brain homogenates after 60 mins by liquid scintillation counting method
T4 sequence (P08482 whole entry): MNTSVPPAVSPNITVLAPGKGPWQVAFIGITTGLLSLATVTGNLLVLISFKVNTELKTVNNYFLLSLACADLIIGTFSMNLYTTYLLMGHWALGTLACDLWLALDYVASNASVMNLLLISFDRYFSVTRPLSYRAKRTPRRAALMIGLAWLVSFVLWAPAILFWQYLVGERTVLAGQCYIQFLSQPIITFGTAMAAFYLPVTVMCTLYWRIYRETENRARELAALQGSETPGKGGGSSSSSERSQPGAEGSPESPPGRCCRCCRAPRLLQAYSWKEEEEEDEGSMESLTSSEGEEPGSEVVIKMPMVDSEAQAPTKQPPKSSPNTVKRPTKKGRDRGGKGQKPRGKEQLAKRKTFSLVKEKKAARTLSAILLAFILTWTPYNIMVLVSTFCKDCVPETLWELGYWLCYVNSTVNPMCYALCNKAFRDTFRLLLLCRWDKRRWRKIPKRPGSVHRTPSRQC

[10] = biological target: T5, Muscarinic acetylcholine receptor M2 (Rattus norvegicus, UniProt P10980); experiment: Displacement of [3H]NMS from muscarinic receptor M2 in Sprague-Dawley rat brain homogenates after 60 mins by liquid scintillation counting method
T5 sequence (P10980 whole entry): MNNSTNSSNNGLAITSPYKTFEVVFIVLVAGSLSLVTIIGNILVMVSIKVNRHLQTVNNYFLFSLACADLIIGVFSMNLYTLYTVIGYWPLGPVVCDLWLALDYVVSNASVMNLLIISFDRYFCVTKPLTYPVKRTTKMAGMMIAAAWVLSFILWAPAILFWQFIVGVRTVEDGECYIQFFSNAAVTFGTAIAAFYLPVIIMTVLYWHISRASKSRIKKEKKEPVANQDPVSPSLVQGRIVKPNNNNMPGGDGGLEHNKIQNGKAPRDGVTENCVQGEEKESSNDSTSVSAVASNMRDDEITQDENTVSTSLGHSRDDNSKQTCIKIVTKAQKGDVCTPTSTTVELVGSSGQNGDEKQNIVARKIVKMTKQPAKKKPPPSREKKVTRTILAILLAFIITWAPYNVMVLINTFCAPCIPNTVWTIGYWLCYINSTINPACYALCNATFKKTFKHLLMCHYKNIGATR

[11] = biological target: Muscarinic acetylcholine receptor M3 (Rattus norvegicus, UniProt P08483); experiment: Displacement of [3H]NMS from muscarinic receptor M3 in Sprague-Dawley rat brain homogenates after 60 mins by liquid scintillation counting method
Sequence of Muscarinic acetylcholine receptor M3 (P08483 whole entry): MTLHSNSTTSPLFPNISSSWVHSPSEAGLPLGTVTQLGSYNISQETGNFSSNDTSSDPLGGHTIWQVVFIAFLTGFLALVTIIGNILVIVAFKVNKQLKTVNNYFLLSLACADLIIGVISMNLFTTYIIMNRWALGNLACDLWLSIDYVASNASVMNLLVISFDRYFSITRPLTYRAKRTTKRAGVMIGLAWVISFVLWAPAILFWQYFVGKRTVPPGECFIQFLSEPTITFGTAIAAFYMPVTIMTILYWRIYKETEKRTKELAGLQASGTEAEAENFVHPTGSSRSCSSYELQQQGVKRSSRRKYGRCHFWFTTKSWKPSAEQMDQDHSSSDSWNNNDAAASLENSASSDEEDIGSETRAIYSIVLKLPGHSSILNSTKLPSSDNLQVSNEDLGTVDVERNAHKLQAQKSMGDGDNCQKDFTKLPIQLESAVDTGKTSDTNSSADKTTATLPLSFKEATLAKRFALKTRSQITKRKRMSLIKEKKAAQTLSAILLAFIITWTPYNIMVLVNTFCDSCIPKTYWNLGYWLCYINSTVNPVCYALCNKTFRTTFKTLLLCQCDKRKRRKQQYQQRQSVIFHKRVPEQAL

Compound	pIC50 [1]	Activity [2] [%]	Activity [3] [%]	Activity [4] [%]	inhibition (Rattus norvegicus [5])	inhibition (Rattus norvegicus [6])	Ki [7] [nM]	Ki [8] [nM]	Ki [9] [nM]	Ki [10] [nM]	Ki [11] [nM]
CC(C)N(CC[C@H](c1ccccc1)c1cc(CCNC(=O)CCCCCC(=O)NCCOCCOCCOCCOCCOCCOCCOCCOCCOCCO)ccc1O)C(C)C.Cl	7.88	7.1	63.5	34.9							
CCCCCCCCCCCCCCCCCC(=O)OC[C@H](COP(=O)(O)OCCOCCOCCOCCOCCOCCOCCOCCOCCOCCOCCOCCNC(=O)CCCCCC(=O)NCCc1ccc(O)c([C@H](CCN(C(C)C)C(C)C)c2ccccc2)c1)OC(=O)CCCCCCCCCCCCCCCCC	8.49	11.2		1.9							
CCCCCCCCCCCCCCCCCC(=O)OC[C@H](COP(=O)(O)OCCOCCOCCOCCOCCOCCNC(=O)CCCCCC(=O)NCCc1ccc(O)c([C@H](CCN(C(C)C)C(C)C)c2ccccc2)c1)OC(=O)CCCCCCCCCCCCCCCCC	7.86	14.5		5.1							
CCCCCCCCCCCCCCCCCC(=O)OC[C@H](COP(=O)(O)OCCOCCNC(=O)CCCCCC(=O)NCCc1ccc(O)c([C@H](CCN(C(C)C)C(C)C)c2ccccc2)c1)OC(=O)CCCCCCCCCCCCCCCCC	6.91	66.4		59.2							
CCCCCCCCCCCCCCCCCC(=O)OC[C@H](COP(=O)(O)OCCOCCOCCOCCOCCOCCOCCOCCOCCOCCNC(=O)CCCCCC(=O)NCCc1ccc(O)c([C@H](CCN(C(C)C)C(C)C)c2ccccc2)c1)OC(=O)CCCCCCCCCCCCCCCCC	8.53	6	2.1	1.7	Active	Active					
Cc1ccc(O)c([C@H](CCN(C(C)C)C(C)C)c2ccccc2)c1 [TOLTERODINE]		9	93.2	36.2	inactive	Active	2.2	3.1	1.4		
CCCCCCCCCCCCCCCCCC(=O)OC[C@H](COP(=O)(O)OCCOCCOCCOCCNC(=O)CCCCCC(=O)NCCc1ccc(O)c([C@H](CCN(C(C)C)C(C)C)c2ccccc2)c1)OC(=O)CCCCCCCCCCCCCCCCC	7.74	32.3		15.5							
CCCCCCCCCCCCCCCCCC(=O)OC[C@H](COP(=O)(O)OCCOCCOCCOCCOCCOCCOCCOCCNC(=O)CCCCCC(=O)NCCc1ccc(O)c([C@H](CCN(C(C)C)C(C)C)c2ccccc2)c1)OC(=O)CCCCCCCCCCCCCCCCC	8.15	4.7		2.1							
CC(C)N(CC[C@H](c1ccccc1)c1cc(CCNC(=O)CCCCCNC(=O)COc2ccc(/C=C/C3=[N+]4C(=Cc5ccc(-c6cccs6)n5[B-]4(F)F)C=C3)cc2)ccc1O)C(C)C							17.5	6.3	4.6	9	10.3
